Reference: ChEMBL document CHEMBL1132488, “On the bioactive conformation of NAN-190 (1) and MP3022 (2), 5-HT(1A) receptor antagonists” (J Med Chem, 1999)

How the values were obtained:
Rattus norvegicus [1] = species: Rattus norvegicus; assay: Dose Inducing behavioral syndrome(FBP: flat body posture) by the compound in reserpine pretreated rats.; assay type: functional
In short: (§1)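 Male Wistar rats (260–300 g), groups of 6, given reserpine 1 mg/kg sc 18 h before test. Compounds given ip as 1% Tween 80 suspension. FBP and FT rated 0–3 in 45-s sessions every 3 min, starting 3 min after dosing. Score summed over 5 periods (max 15 per symptom). Mean ± SEM; Newman–Keuls test.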

Rattus norvegicus [2] = assay: Effect on 8-OH-DPAT-Induced LLR(lower lip retraction) in rats at a dose of 8 mg/kg; assay type: functional
In short: (§2)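 Male Wistar rats, groups of 6. Compound given ip in 1% Tween 80 45 min before 8-OH-DPAT 1 mg/kg sc. Lower incisor visibility scored 0/0.5/1 at 15, 30 and 45 min after agonist, summed (max 3). Mean ± SEM; Newman–Keuls test; ED50 with range.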

Rattus norvegicus [3] = species: Rattus norvegicus; assay: Effective dose of the required to inhibit symptoms produced by 8-OH-DPAT; assay type: functional
In short: (§3)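 Reserpinized male Wistar rats (reserpine 1 mg/kg sc, 18 h before), groups of 6. Compound given ip in 1% Tween 80 60 min before 8-OH-DPAT 5 mg/kg sc. FBP/FT rated 0–3 at 3, 6, 9, 12 and 15 min after agonist, summed (max 15). Mean ± SEM; Newman–Keuls test; ED50 with range.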

Rattus norvegicus [4] = assay: Effect on 8-OH-DPAT-Induced LLR(lower lip retraction) in rats at a dose of 16 mg/kg; assay type: functional; in short: as §2
Rattus norvegicus [5] = species: Rattus norvegicus; assay: Induction of behavioral syndrome(FBP: flat body posture) by the compound in reserpine pretreated rats at a dose of 4.; assay type: functional
In short: (§4)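 Male Wistar rats (260–300 g) were given reserpine 1 mg/kg sc in saline 18 h before testing. Test compound was then given alone ip as a 1% Tween 80 suspension (2 mL/kg). FBP and FT were each scored 0–3 and summed (maximum 15). n=6 per group; mean ± SEM; Newman–Keuls test.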

Rattus norvegicus [6] = assay: Induction of LLR(lower lip retraction) by the compound in rats at a dose of 8 mg/kg; assay type: functional
In short: (§5)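 Male Wistar rats, groups of 6, given compound alone ip as 1% Tween 80 suspension. Lower incisor visibility scored 0/0.5/1 at 15, 30 and 45 min after dosing, summed (max 3 per rat). Mean ± SEM versus vehicle, Newman–Keuls test; ED50 with range.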

Rattus norvegicus [7] = species: Rattus norvegicus; assay: Induction of behavioral syndrome(FT: forepaw treading) by the compound in reserpine pretreated rats at a dose of 4.; assay type: functional; in short: as §4
Rattus norvegicus [8] = species: Rattus norvegicus; assay: Effect on 8-OH-DAPT- induced behavioral syndrome(FT: forepaw treading) by the compound in reserpine pretreated rats at a dose of 2.; assay type: functional
Rattus norvegicus [9] = species: Rattus norvegicus; assay: Dose Inducing behavioral syndrome(FT: forepaw treading) by the compound in reserpine pretreated rats.; assay type: functional; in short: as §1
Rattus norvegicus [10] = assay: Induction of LLR(lower lip retraction) by the compound in rats at a dose of 16 mg/kg; assay type: functional; in short: as §5
Rattus norvegicus [11] = species: Rattus norvegicus; assay: Induction of behavioral syndrome(FT: forepaw treading) by the compound in reserpine pretreated rats at a dose of 2.; assay type: functional
Rattus norvegicus [12] = species: Rattus norvegicus; assay: Effect on 8-OH-DAPT- induced behavioral syndrome(FBP: flat body posture) by the compound in reserpine pretreated rats at a dose of 2.; assay type: functional
Rattus norvegicus [13] = species: Rattus norvegicus; assay: Induction of behavioral syndrome(FBP: flat body posture) by the compound in reserpine pretreated rats at a dose of 2.; assay type: functional; in short: as §1
[14] = molecular target: T1, 5-hydroxytryptamine receptor 1A (Rattus norvegicus, UniProt P19327); assay: Ability to displace [3H]8-OH-DPAT from 5-hydroxytryptamine 1A receptor
T1 sequence (P19327 whole entry): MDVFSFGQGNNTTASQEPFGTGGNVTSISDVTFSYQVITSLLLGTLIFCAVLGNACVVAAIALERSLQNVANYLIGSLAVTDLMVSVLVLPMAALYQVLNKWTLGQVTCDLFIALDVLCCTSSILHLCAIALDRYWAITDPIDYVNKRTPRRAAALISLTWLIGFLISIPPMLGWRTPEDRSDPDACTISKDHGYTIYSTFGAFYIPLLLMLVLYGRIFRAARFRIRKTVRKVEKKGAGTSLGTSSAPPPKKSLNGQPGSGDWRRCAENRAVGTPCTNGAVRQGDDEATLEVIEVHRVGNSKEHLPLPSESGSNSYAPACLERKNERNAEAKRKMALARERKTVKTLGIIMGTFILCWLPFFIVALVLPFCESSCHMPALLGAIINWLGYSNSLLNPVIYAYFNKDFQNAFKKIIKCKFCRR
In short: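 Rat hippocampal membranes, [3H]8-OH-DPAT radioligand. Ki from at least three competition experiments, each with 10–14 drug concentrations run in triplicate. Ki calculated with the Cheng–Prusoff equation.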

Rattus norvegicus [15] = species: Rattus norvegicus; assay: Effect on 8-OH-DAPT- induced behavioral syndrome(FT: forepaw treading) by the compound in reserpine pretreated rats at a dose of 8.; assay type: functional; in short: as §3
Rattus norvegicus [16] = species: Rattus norvegicus; assay: Effect on 8-OH-DAPT- induced behavioral syndrome(FBP: flat body posture) by the compound in reserpine pretreated rats at a dose of 8.; assay type: functional; in short: as §3
Rattus norvegicus [17] = species: Rattus norvegicus; assay: Induction of behavioral syndrome(FBP: flat body posture) by the compound in reserpine pretreated rats at a dose of 8.; assay type: functional; in short: as §4
Rattus norvegicus [18] = species: Rattus norvegicus; assay: Effect on 8-OH-DAPT- induced behavioral syndrome(FT: forepaw treading) by the compound in reserpine pretreated rats at a dose of 4.; assay type: functional; in short: as §3
Rattus norvegicus [19] = species: Rattus norvegicus; assay: Induction of behavioral syndrome(FT: forepaw treading) by the compound in reserpine pretreated rats at a dose of 8.; assay type: functional; in short: as §4
Rattus norvegicus [20] = species: Rattus norvegicus; assay: Effect on 8-OH-DAPT- induced behavioral syndrome(FBP: flat body posture) by the compound in reserpine pretreated rats at a dose of 4.; assay type: functional; in short: as §3
Rattus norvegicus [21] = assay: Effect on 8-OH-DPAT-Induced LLR(lower lip retraction) in rats at a dose of 4 mg/kg; assay type: functional; in short: as §2
Rattus norvegicus [22] = assay: Induction of LLR(lower lip retraction) by the compound in rats at a dose of 4 mg/kg; assay type: functional; in short: as §5
Rattus norvegicus [23] = species: Rattus norvegicus; assay: Induction of behavioral syndrome(FBP: flat body posture) by the compound in reserpine pretreated rats at a dose of 16; FBP mean score; assay type: functional; in short: as §1
Rattus norvegicus [24] = species: Rattus norvegicus; assay: Effect on 8-OH-DAPT- induced behavioral syndrome(FT: forepaw treading) by the compound in reserpine pretreated rats at a dose of 16; FT mean score; assay type: functional; in short: as §3
Rattus norvegicus [25] = species: Rattus norvegicus; assay: Induction of behavioral syndrome(FBP: flat body posture) by the compound in reserpine pretreated rats at a dose of 32; FBP mean score; assay type: functional; in short: as §4
Rattus norvegicus [26] = species: Rattus norvegicus; assay: Dose Inducing behavioral syndrome(FT: forepaw treading) by the compound in reserpine pretreated rats; assay type: functional; in short: as §1
Rattus norvegicus [27] = species: Rattus norvegicus; assay: Induction of behavioral syndrome(FT: forepaw treading) by the compound in reserpine pretreated rats at a dose of 16; FT mean score; assay type: functional; in short: as §4
Rattus norvegicus [28] = species: Rattus norvegicus; assay: Effect on 8-OH-DAPT- induced behavioral syndrome(FBP: flat body posture) by the compound in reserpine pretreated rats at a dose of 32; FBP mean score; assay type: functional; in short: as §3
Rattus norvegicus [29] = species: Rattus norvegicus; assay: Induction of behavioral syndrome(FT: forepaw treading) by the compound in reserpine pretreated rats at a dose of 8; FT mean score; assay type: functional; in short: as §4
Rattus norvegicus [30] = species: Rattus norvegicus; assay: Induction of behavioral syndrome(FT: forepaw treading) by the compound in reserpine pretreated rats at a dose of 32; FT mean score; assay type: functional; in short: as §4
Rattus norvegicus [31] = assay: Induction of LLR(lower lip retraction) by the compound in rats at a dose of 32 mg/kg; assay type: functional; in short: as §5
Rattus norvegicus [32] = species: Rattus norvegicus; assay: Effect on 8-OH-DAPT- induced behavioral syndrome(FBP: flat body posture) by the compound in reserpine pretreated rats at a dose of 8; FBP mean score; assay type: functional; in short: as §3
Rattus norvegicus [33] = species: Rattus norvegicus; assay: Effect on 8-OH-DAPT- induced behavioral syndrome(FT: forepaw treading) by the compound in reserpine pretreated rats at a dose of 32; FT mean score; assay type: functional; in short: as §3
Rattus norvegicus [34] = assay: Induction of LLR(lower lip retraction) by the compound in rat at a dose of 8 mg/kg; LLR score; assay type: functional; in short: as §5
Rattus norvegicus [35] = species: Rattus norvegicus; assay: Induction of behavioral syndrome(FBP: flat body posture) by the compound in reserpine pretreated rats at a dose of 8; FBP mean score; assay type: functional; in short: as §4
Rattus norvegicus [36] = species: Rattus norvegicus; assay: Effect on 8-OH-DAPT- induced behavioral syndrome(FBP: flat body posture) by the compound in reserpine pretreated rats at a dose of 16; FBP mean score; assay type: functional; in short: as §3
Rattus norvegicus [37] = species: Rattus norvegicus; assay: Effect on 8-OH-DAPT- induced behavioral syndrome(FT: forepaw treading) by the compound in reserpine pretreated rats at a dose of 8; FT mean score; assay type: functional; in short: as §3
Rattus norvegicus [38] = assay: Effect on 8-OH-DPAT-Induced LLR(lower lip retraction) in rats at a dose of 32 mg/kg; assay type: functional; in short: as §2
Rattus norvegicus [39] = species: Rattus norvegicus; assay: Dose Inducing behavioral syndrome(FBP: flat body posture) by the compound in reserpine pretreated rats; assay type: functional; in short: as §1
Rattus norvegicus [40] = species: Rattus norvegicus; assay: Dose inhibiting 8-OH-DPAT-induced behavioral syndrome(FBP: flat body posture) by the compound in reserpine pretreated rats.

Row | SMILES | LLR score (Rattus norvegicus [2]) | ED50 (Rattus norvegicus [3]) [mg/kg] | LLR score (Rattus norvegicus [4]) | FBP mean score (Rattus norvegicus [5]) | LLR score (Rattus norvegicus [6]) | FT mean score (Rattus norvegicus [7]) | FT mean score (Rattus norvegicus [8]) | ED50 (Rattus norvegicus [9]) [mg/kg] | LLR score (Rattus norvegicus [10]) | FT mean score (Rattus norvegicus [11]) | FBP mean score (Rattus norvegicus [12]) | FBP mean score (Rattus norvegicus [13]) | Ki [14] [nM] | FT mean score (Rattus norvegicus [15]) | FBP mean score (Rattus norvegicus [16]) | FBP mean score (Rattus norvegicus [17]) | FT mean score (Rattus norvegicus [18]) | FT mean score (Rattus norvegicus [19]) | FBP mean score (Rattus norvegicus [20]) | LLR score (Rattus norvegicus [21]) | also measured
1 | COc1ccccc1N1CCN(C2CCC(N3C(=O)c4ccccc4C3=O)CC2)CC1 (configuration not stated) | 1.5 | 7.5 | 0.6 | 0.2 | 1 | 0.2 | 6.2 | 2.3 | 1.2 | 0.1 | 9.8 | 0.1 | 8 | 1 | 5.6 | 0.2 | 4.2 | 0.2 | 8.8 | 2 | ED50 (Rattus norvegicus [1]): 6.3; LLR score (Rattus norvegicus [22]): 1.3
2 | O=C1c2ccccc2C(=O)N1C1CCC(N2CCc3ccccc3C2)CC1 (configuration not stated) | 2.3 | > 32 | 2.5 |  |  |  |  |  | 0.2 |  |  |  | 34 |  |  |  |  |  |  |  | FBP mean score (Rattus norvegicus [23]): 0.5; FT mean score (Rattus norvegicus [24]): 5.7; FBP mean score (Rattus norvegicus [25]): 0.3; ED50 (Rattus norvegicus [26]): 13.5 mg/kg; FT mean score (Rattus norvegicus [27]): 0.1; FBP mean score (Rattus norvegicus [28]): 11.8; FT mean score (Rattus norvegicus [29]): 0.1; FT mean score (Rattus norvegicus [30]): 0.1; LLR score (Rattus norvegicus [31]): 0.3; FBP mean score (Rattus norvegicus [32]): 11; FT mean score (Rattus norvegicus [33]): 4.3; LLR score (Rattus norvegicus [34]): 0.1; FBP mean score (Rattus norvegicus [35]): 0.3; FBP mean score (Rattus norvegicus [36]): 10.3; FT mean score (Rattus norvegicus [37]): 7.5; LLR score (Rattus norvegicus [38]): 2.3; ED50 (Rattus norvegicus [39]): > 32 mg/kg
3 | O=C1c2ccccc2C(=O)N1CCCCN1CCc2ccccc2C1 |  |  |  |  |  |  |  |  |  |  |  |  | 355 |  |  |  |  |  |  |  | 
4 | COc1ccccc1N1CCN(CCCCN2C(=O)[C@H]3CCCC[C@H]3C2=O)CC1 | 1.3 | 7.5 | 0.7 | 0.2 | 0.5 | 0.2 | 3.8 | 2.6 | 0.8 | 0.2 | 8.3 | 0.1 | 4 | 0.5 | 5.5 | 0.2 | 3.5 | 0.2 | 6.7 | 1.7 | ED50 (Rattus norvegicus [40]): 3.2 mg/kg; LLR score (Rattus norvegicus [22]): 0.5
